Experimental findings from ChEMBL document CHEMBL1671848, “In Vitro and In Vivo Osteogenic Activity of Largazole” (ACS Med Chem Lett, 2011) are described below.

Data set [1] has as its system C2C12. The experiment in a line: Osteogenic activity in mouse C2C12 cells assessed as increase of BMP9 mRNA expression at up to 50 nM after 6 days by RT-PCR analysis. The format is functional, cell-based. The gist of the method: (§1)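 Quantitative real-time PCR of mRNA from C2C12 cells, 1 × 10^6 cells per 60-mm plate, treated 6 days; rhBMP-2 at 300 ng/mL served as reference osteoblastogenesis inducer.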

For data set [2], the system named is C2C12. The data set can be described thus: Osteogenic activity in mouse C2C12 cells assessed as inhibition of multinucleated osteoclasts formation after 6 days. The class given is functional, cell-based.
For data set [3], the system named is C2C12. The experiment in a line: Osteogenic activity in mouse C2C12 cells assessed as increase of BMP4 mRNA expression at up to 50 nM after 6 days by RT-PCR analysis. The class given is functional, cell-based. The essentials: as §1
Data set [4] concerns Mus musculus. The data set can be described thus: Osteogenic activity in mouse assessed as induction of woven bone formation at 50 uM administered with collagen sponges in calvarial bone after 3 weeks. The class given is functional, organism-based. The gist of the method: (§2)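 Collagen sponges holding 5 μL of compound solution or PBS vehicle placed onto mouse calvarial bones; after 3-week implantation calvariae removed, fixed, decalcified, paraffin-embedded and sectioned for histology of woven bone formation.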

Data set [5] concerns Mus musculus. The experiment in a line: Osteogenic activity in mouse assessed as induction of woven bone formation at 10 uM administered with collagen sponges in calvarial bone after 3 weeks. The class given is functional, organism-based. The essentials: as §2
The test system of data set [6] is C2C12. The experiment in a line: Osteogenic activity in mouse C2C12 cells assessed as increase of BMP6 mRNA expression at up to 50 nM after 6 days by RT-PCR analysis. The class given is functional, cell-based. The essentials:
as §1

In data set [7] the target is Runt-related transcription factor 2 (Mus musculus) (UniProt Q08775). The experiment in a line: Activation of Runx2 activity in mouse C2C12 cells at 50 nM after 24 hrs by luciferase reporter gene assay relative to control. The class given is cell-based. The gist of the method:
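6×OSE2-luc plasmid-transfected C2C12 cells, 4 × 10^3 cells/well, cultured 1 day, then 1 day in DMEM with 5% FBS with or without compound; Runx2 activation read as luciferase activity.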
For orientation: A reporter such as luciferase makes a cellular process visible.

For the next data set, the species on record is Oryctolagus cuniculus. The experiment in a line: Osteogenic activity in rabbit calvarial bone fracture healing model assessed as bone formation at 100 to 200 nM after 4 weeks. The class given is functional.
Data set [8] relates to C2C12. The experiment in a line: Induction of osteoblast differentiation in mouse C2C12 cells assessed as increase of osteopontin expression up to 100 nM after 6 days. The class given is functional, cell-based.
Data set [9] has as its system C2C12. The experiment in a line: Osteogenic activity in mouse C2C12 cells assessed as increase of Runx2 mRNA expression at 50 nM after 6 days by RT-PCR analysis relative to control. The class given is functional. The gist of the method:
as §1

Data set [10] has as its system C2C12. The data set can be described thus: Osteogenic activity in mouse C2C12 cells assessed as increase of BMP7 mRNA expression at up to 50 nM after 6 days by RT-PCR analysis. The class given is functional, cell-based. The essentials: as §1
Data set [11] concerns C2C12. The data set can be described thus: Inhibition of HDAC in mouse C2C12 cells at 5 to 100 nM after 24 hrs by fluorescence assay. The format is cell-based. The gist of the method:
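Total HDAC activity in intact C2C12 cells, 4 × 10^3 cells/well, cultured 24 h, pretreated with compound 1 h, then incubated with fluorogenic deacetylase Lysyl substrate; HDAC activity read by fluorescence per kit protocol.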

For data set [12], the system named is C2C12. The data set can be described thus: Osteogenic activity in mouse C2C12 cells assessed as increase of BMP2 mRNA expression at up to 50 nM after 6 days by RT-PCR analysis. The class given is functional, cell-based. The gist of the method:
as §1

For data set [13], the system named is C2C12. The experiment in a line: Induction of osteoblast differentiation in mouse C2C12 cells assessed as increase of alkaline phosphatase expression after 6 days. The format is functional, cell-based. The essentials:
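C2C12 cells, 4 × 10^3 cells/well, cultured 24 h, then treated for 6 days with medium changed every 3 days; osteoblast differentiation assessed by alkaline phosphatase staining.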

Data set [14] relates to C2C12. The experiment in a line: Inhibition of HDAC in mouse C2C12 cells assessed as increase of acetylated histone level after 24 hrs by Western blotting. The class given is cell-based. The gist of the method: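 C2C12 cells, 2 × 10^6 cells per 100-mm plate, cultured 24 h, then treated 24 h; protein extracts analysed for hyperacetylated histones by Western blot with actin as loading control.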
(In general: Immunoblotting shows a protein as a band on a membrane.)

The subject of data set [15] is C2C12. The data set can be described thus: Cytotoxicity against mouse C2C12 cells up to 100 uM after 3 days. The format is cell-based. Conditions: c2c12, 72 h.

Each structure is given as a SMILES string. Activity calls are given as the source filed them. The rule behind the calls is not given here.

Runt-related transcription factor 2 (Mus musculus), sequence (Q08775 whole entry): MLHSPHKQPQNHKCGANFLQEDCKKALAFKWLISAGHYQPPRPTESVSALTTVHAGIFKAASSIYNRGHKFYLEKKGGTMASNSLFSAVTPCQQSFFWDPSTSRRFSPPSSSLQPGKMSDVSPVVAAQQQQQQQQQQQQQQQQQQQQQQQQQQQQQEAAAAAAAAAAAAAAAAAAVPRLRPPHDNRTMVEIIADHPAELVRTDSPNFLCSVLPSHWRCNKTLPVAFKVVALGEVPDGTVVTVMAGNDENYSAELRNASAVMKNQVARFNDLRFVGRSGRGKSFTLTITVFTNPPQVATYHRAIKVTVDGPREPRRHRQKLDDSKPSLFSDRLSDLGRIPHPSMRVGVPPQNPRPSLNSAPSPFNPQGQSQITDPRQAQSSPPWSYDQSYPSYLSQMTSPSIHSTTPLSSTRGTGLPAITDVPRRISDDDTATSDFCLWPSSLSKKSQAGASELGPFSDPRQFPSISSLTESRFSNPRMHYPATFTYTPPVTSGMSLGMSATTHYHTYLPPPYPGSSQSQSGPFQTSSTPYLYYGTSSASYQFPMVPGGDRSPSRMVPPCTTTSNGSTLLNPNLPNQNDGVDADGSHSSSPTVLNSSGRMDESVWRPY

`CCCCCCCC(=O)SCC/C=C/[C@@H]1CC(=O)NCc2nc(cs2)C2=N[C@@](C)(CS2)C(=O)N[C@@H](C(C)C)C(=O)O1` [LARGAZOLE]: the result in the data set with C2C12 [1], in the data set on C2C12 [2], with C2C12 [3], with Mus musculus [4], with Mus musculus [5] and in the data set with C2C12 [6] was Active. The outcome in the data set filed under Oryctolagus cuniculus, with C2C12 [8], in the data set on C2C12 [10], in the data set on C2C12 [12] and in the data set on C2C12 [13] was Active. In addition, the fold change (FC) in data set [7] amounted to 29; in the data set with C2C12 [9] it was 3. For the same molecule, the inhibition result in the data set with C2C12 [11] was “Active”. Moreover, the inhibition entry in the data set with C2C12 [14] is “Dose-dependent effect”. Moreover, the Activity entry in the data set with C2C12 [15] is reported as “Non-toxic”.
